Experimental data: ChEMBL document CHEMBL1154803, “Tetranortriterpenoids from Chisocheton paniculatus” (J Nat Prod, 2009)

Legend:
SMMC-7721 = test: Cytotoxicity against human SMMC7721 cells by MTT assay; assay type: functional, cell-based
Summary of the method: (§1)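 MTT assay per a literature method. HeLa (cervical) and SMMC7721 (hepatoma) cells came from the Cell Bank of the Shanghai Institute of Cell Biology. Fluorouracil served as positive control. Three independent replicates were run, and IC50 values were reported.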

HeLa = test: Cytotoxicity against human HeLa cells by MTT assay; assay type: functional, cell-based; summary of the method: as §1

SMILES: C/C=C(\C)C(=O)O[C@@H]1[C@@H]2OC[C@]3(C)[C@H](OC(C)=O)C[C@H](OC(C)=O)[C@@](C)([C@@H]23)[C@H]2C[C@H](OC)O[C@H]3C[C@@H](C4=CCOC4=O)C(C)=C3[C@]12C [CHISONIMBOLININ A]
- IC50 (SMMC-7721): > 100 µM
- IC50 (HeLa): > 100 µM

SMILES: C/C=C(\C)C(=O)O[C@@H]1[C@@H]2OC[C@]3(C)[C@H](OC(C)=O)C[C@H](O)[C@@](C)([C@@H]23)[C@H]2C[C@H](OC)O[C@H]3C[C@@H](C4=CCOC4=O)C(C)=C3[C@]12C [CHISONIMBOLININ B]
- IC50 (SMMC-7721): 50 µM
- IC50 (HeLa): > 100 µM

SMILES: C/C=C(\C)C(=O)O[C@@H]1[C@@H]2OC[C@]3(C)[C@H](OC(=O)/C(C)=C/C)C[C@H](O)[C@@](C)([C@@H]23)[C@H]2C[C@H](OC)O[C@H]3C[C@@H](C4=CCOC4=O)C(C)=C3[C@]12C [CHISONIMBOLININ C]
- IC50 (SMMC-7721): 50 µM
- IC50 (HeLa): 13 µM

SMILES: C/C=C(\C)C(=O)O[C@@H]1[C@@H]2OC[C@]3(C)[C@H](OC(C)=O)C[C@H](O)[C@@](C)([C@@H]23)[C@H]2C[C@H](O)O[C@H]3C[C@@H](C4=CCOC4=O)C(C)=C3[C@]12C [CHISONIMBOLININ D]
- IC50 (SMMC-7721): 50 µM
- IC50 (HeLa): 32 µM

SMILES: C/C=C(\C)C(=O)O[C@@H]1[C@@H]2OC[C@]3(C)[C@H](OC(C)=O)C[C@H](O)[C@@](C)([C@@H]23)[C@H]2C[C@H](OCC)O[C@H]3C[C@@H](C4=CCOC4=O)C(C)=C3[C@]12C [CHISONIMBOLININ E]
- IC50 (SMMC-7721): > 100 µM
- IC50 (HeLa): > 100 µM

SMILES: C/C=C(\C)C(=O)O[C@@H]1[C@@H]2OC[C@]3(C)[C@H](OC(C)=O)C[C@H](O)[C@@](C)([C@@H]23)[C@H]2CCO[C@H]3C[C@@H](C4=CCOC4=O)C(C)=C3[C@]12C [CHISONIMBOLININ F]
- IC50 (SMMC-7721): > 100 µM
- IC50 (HeLa): > 100 µM

SMILES: C/C=C(\C)C(=O)O[C@@H]1[C@@H]2OC[C@]3(C)[C@H](OC(C)=O)C[C@H](OC(C)=O)[C@@](C)([C@@H]23)[C@H]2CCO[C@H]3C[C@@H](C4=CCOC4=O)C(C)=C3[C@]12C [CHISONIMBOLININ G]
- IC50 (SMMC-7721): > 100 µM
- IC50 (HeLa): > 100 µM
